Active and inactive are the calls of the source. The calls are words filed in the database; no cut-off is given here.
What was measured:
Homo sapiens [1] = organism: Homo sapiens; experiment: Displacement of [125I]Tyr11-somatostatin-14 from somatostatin receptor (unknown origin) at 1 uM after 60 mins
[2] = target: Mu-type opioid receptor (Homo sapiens) (UniProt P35372); experiment: Displacement of [3H]DAMGO from mu opioid receptor (unknown origin) at 1 uM after 120 mins
[3] = target: T1, Muscarinic acetylcholine receptor M4 (Homo sapiens) (UniProt P08173); experiment: Displacement of [3H]-4-DAMP from muscarinic M4 receptor (unknown origin) at 1 uM after 60 mins
T1 sequence (whole entry): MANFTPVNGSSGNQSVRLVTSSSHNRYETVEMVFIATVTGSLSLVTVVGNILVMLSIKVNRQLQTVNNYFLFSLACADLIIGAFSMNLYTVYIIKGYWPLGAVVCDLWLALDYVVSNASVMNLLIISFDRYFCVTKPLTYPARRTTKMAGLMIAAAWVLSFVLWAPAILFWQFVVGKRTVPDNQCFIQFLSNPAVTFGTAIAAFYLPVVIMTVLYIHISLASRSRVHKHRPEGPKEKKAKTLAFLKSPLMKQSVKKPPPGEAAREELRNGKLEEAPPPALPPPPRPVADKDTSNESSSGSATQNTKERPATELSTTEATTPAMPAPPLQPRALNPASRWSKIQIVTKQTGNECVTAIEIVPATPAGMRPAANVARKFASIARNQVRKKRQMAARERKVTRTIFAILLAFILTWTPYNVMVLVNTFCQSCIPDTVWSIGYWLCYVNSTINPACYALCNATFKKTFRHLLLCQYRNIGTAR

Homo sapiens [4] = organism: Homo sapiens; experiment: Displacement of [3H]CGP54626 from GABAB receptor (unknown origin) at 1 uM after 120 mins
[5] = target: Cannabinoid receptor 2 (Homo sapiens) (UniProt P34972); experiment: Displacement of [3H]WIN55212-2 from CB2 receptor (unknown origin) at 1 uM after 120 mins
[6] = target: Cannabinoid receptor 1 (Homo sapiens) (UniProt P21554); experiment: Displacement of [3H]CP 55940 from CB1 receptor (unknown origin) at 1 uM after 120 mins
Mus musculus [7] = experiment: Antinociceptive activity in CD-1 mouse assessed as reduction of formalin-induced paw licking activity at 30 mg/kg, po administered 30 mins prior to formalin-challenge measured after 15 to 30 mins; format: functional, organism-based; parameters: dose 30 mg/kg
Mus musculus [8] = experiment: Antinociceptive activity in CD-1 mouse assessed as reduction of formalin-induced paw licking activity at 30 mg/kg, po administered 30 mins prior to formalin-challenge measured after 5 mins; format: functional, organism-based; parameters: dose 30 mg/kg
Mus musculus [9] = experiment: Antinociceptive activity in CD-1 mouse assessed as reduction of formalin-induced paw licking activity at 3 mg/kg, ip administered 15 mins prior to formalin-challenge measured after 5 mins; format: functional, organism-based; parameters: dose 3 mg/kg
Mus musculus [10] = experiment: Antinociceptive activity in CD-1 mouse assessed as reduction of formalin-induced paw licking activity at 3 mg/kg, ip administered 15 mins prior to formalin-challenge measured after 15 to 30 mins; format: functional, organism-based; parameters: dose 3 mg/kg
Albumin = Albumin (Homo sapiens, UniProt P02768); experiment: Binding affinity to human serum albumin at 5 uM after 12 mins by HPLC-MS analysis relative to control; format: ADME; settings: isolated protein, 0.2 h
CYP2D6 = CYP2D6 (Homo sapiens, UniProt P10635); experiment: Inhibition of human recombinant microsomal CYP2D6 using {3-[2-(N,N-diethyl-N-methylamino)ethyl]-7-methoxy-4-methylcoumarin} as substrate assessed as remaining activity at 10 uM after 30 mins by spectrofluorimetric analysis relative to control; format: ADME; settings: read-out: Activity
[11] = Half life in mouse liver microsomes at 1 to 5 uM by HPLC-MS analysis; format: ADME, Microsome
[12] = Half life in human liver microsomes at 1 to 5 uM by HPLC-MS analysis; format: ADME, Microsome
Procedure, shortened: (§1)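 Incubation mixtures pre-equilibrated at 37 °C with NADPH and MgCl2, then rat or human liver microsomes added to start the reaction. Aliquots were withdrawn and quenched at several time points, and percent parent remaining was measured by HPLC-MS and plotted against time. t1/2 was taken from the slope of peak area over time and used to calculate CLint.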

[13] = Intrinsic clearance in human liver microsomes at 1 to 5 uM by HPLC-MS analysis; format: ADME, Microsome; settings: read-out: CLH; procedure, shortened: as §1
Mus musculus [14] = organism: Mus musculus; experiment: Hypothermic activity in Swiss mouse assessed as change in rectal temperature after 60 mins; format: functional; settings: 1 h, read-out: MED
[15] = target: T2, 5-hydroxytryptamine receptor 1A (Homo sapiens, UniProt P08908); experiment: Agonist activity at human 5-HT1A receptor expressed in human HeLa cells assessed as inhibition of forskolin-stimulated cAMP formation after 10 mins by RIA; format: functional, cell-based
T2 sequence (P08908 whole entry): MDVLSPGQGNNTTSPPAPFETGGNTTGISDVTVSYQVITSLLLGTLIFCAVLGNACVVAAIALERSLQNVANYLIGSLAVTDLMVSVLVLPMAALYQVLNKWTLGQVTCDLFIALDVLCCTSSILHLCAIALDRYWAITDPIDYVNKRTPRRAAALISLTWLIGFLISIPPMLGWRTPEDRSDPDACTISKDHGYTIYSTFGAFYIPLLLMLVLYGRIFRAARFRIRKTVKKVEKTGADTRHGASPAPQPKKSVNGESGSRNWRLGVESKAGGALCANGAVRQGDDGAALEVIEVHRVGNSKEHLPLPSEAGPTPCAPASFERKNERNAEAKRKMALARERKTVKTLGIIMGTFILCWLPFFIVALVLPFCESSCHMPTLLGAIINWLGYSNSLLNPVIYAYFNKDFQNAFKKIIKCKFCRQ

[16] = target: 5-hydroxytryptamine receptor 4 (Rattus norvegicus, UniProt Q62758); experiment: Displacement of [3H]GR113808 from 5-HT4 receptor in Sprague-Dawley rat striatum after 30 mins
[17] = target: T3, 5-hydroxytryptamine receptor 3A (Rattus norvegicus, UniProt P35563); experiment: Displacement of [3H]LY 278584 from 5-HT3 receptor in Sprague-Dawley rat cerebral cortex after 30 mins; format: tissue-based
T3 sequence (P35563 whole entry): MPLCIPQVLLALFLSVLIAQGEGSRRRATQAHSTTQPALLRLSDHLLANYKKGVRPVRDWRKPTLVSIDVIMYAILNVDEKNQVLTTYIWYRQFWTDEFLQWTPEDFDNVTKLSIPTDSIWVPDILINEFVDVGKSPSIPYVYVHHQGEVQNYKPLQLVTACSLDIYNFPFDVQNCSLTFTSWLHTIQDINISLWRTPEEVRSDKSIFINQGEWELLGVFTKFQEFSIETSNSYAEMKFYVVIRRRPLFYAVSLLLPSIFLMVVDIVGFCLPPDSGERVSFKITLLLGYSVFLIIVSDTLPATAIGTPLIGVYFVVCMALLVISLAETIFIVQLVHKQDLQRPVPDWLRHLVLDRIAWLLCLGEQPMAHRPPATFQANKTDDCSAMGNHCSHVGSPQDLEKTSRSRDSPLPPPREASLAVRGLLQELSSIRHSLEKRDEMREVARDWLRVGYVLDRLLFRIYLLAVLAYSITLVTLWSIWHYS

[18] = target: 5-hydroxytryptamine receptor 2A (Rattus norvegicus, UniProt P14842); experiment: Displacement of [3H]ketanserin from 5-HT2A receptor in Sprague-Dawley rat frontal cortex after 15 mins; format: tissue-based
Sequence of 5-hydroxytryptamine receptor 2A (P14842 whole entry): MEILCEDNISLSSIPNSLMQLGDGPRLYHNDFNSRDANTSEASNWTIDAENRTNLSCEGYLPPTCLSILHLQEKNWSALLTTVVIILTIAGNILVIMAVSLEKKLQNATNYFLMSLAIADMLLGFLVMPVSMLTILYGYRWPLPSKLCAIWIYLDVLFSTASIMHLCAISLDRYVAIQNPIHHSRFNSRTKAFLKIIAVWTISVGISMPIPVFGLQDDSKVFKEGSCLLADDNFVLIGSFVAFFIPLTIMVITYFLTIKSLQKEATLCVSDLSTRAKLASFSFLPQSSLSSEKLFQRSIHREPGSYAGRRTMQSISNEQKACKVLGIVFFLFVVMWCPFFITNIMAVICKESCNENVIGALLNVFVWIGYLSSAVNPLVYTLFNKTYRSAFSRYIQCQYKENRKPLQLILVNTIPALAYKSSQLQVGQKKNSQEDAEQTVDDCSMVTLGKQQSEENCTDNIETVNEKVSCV

Sequence of Cannabinoid receptor 1 (Homo sapiens) (P21554 whole entry): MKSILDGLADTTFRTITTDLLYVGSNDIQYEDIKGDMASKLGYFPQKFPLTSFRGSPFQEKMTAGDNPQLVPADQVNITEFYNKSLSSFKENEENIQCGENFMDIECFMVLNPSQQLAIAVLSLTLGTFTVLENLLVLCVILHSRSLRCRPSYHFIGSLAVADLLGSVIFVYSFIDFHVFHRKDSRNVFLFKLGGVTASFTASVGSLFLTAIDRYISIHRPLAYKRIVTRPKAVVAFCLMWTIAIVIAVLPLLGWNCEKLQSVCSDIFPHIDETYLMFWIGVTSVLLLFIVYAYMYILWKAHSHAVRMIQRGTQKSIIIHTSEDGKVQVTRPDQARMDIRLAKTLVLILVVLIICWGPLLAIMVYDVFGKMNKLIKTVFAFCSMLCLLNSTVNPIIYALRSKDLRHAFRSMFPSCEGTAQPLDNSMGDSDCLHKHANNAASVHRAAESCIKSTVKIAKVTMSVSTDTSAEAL
Sequence of 5-hydroxytryptamine receptor 4 (Q62758 whole entry): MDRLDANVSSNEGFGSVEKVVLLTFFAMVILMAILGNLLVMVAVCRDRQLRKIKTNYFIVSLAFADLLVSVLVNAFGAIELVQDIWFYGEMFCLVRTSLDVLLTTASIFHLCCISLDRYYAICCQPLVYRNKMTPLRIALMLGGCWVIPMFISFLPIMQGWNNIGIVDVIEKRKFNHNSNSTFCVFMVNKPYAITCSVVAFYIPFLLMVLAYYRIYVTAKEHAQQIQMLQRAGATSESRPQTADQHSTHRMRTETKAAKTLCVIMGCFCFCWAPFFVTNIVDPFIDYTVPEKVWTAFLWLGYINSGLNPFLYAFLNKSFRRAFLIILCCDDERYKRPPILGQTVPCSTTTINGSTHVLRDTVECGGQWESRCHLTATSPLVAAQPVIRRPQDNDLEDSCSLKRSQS
Sequence of Mu-type opioid receptor (Homo sapiens) (P35372 whole entry): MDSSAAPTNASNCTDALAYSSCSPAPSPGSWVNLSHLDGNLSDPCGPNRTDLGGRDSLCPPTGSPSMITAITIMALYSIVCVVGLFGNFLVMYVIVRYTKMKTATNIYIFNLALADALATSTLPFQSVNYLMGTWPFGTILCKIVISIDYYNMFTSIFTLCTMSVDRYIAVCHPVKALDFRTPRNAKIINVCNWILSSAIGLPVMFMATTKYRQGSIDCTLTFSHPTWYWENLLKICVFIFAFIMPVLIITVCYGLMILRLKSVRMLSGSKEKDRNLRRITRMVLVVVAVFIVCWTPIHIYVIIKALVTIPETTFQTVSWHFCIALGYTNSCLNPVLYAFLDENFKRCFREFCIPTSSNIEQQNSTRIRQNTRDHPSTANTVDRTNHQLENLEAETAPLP
Sequence of CYP2D6 (P10635 whole entry): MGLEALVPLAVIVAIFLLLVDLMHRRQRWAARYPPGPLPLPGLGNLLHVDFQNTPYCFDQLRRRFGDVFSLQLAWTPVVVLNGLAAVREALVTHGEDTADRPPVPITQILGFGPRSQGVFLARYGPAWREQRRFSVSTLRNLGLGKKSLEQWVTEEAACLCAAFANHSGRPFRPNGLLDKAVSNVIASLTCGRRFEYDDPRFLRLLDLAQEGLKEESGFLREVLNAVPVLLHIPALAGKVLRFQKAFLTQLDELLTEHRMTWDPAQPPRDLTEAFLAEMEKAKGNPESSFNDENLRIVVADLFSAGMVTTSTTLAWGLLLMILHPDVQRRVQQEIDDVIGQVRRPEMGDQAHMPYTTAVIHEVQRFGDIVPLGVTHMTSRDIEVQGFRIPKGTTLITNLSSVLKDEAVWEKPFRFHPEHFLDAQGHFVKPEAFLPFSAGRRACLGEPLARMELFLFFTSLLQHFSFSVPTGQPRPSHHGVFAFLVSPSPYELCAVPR
Sequence of Albumin (P02768 whole entry): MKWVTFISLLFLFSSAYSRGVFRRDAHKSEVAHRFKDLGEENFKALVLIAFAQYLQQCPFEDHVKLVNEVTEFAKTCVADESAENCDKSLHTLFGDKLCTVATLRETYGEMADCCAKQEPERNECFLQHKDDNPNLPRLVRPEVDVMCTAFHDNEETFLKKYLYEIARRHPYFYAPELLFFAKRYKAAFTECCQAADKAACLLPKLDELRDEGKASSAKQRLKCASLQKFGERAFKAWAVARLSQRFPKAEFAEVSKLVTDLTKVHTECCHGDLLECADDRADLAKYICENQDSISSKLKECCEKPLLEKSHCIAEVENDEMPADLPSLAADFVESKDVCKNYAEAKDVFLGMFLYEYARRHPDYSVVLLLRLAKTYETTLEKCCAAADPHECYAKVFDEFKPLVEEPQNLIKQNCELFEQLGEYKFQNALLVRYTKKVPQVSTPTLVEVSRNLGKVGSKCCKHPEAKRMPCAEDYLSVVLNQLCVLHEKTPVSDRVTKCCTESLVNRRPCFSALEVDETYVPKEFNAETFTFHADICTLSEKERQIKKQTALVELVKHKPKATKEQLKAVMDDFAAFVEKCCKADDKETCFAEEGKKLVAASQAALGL
Sequence of Cannabinoid receptor 2 (Homo sapiens) (P34972 whole entry): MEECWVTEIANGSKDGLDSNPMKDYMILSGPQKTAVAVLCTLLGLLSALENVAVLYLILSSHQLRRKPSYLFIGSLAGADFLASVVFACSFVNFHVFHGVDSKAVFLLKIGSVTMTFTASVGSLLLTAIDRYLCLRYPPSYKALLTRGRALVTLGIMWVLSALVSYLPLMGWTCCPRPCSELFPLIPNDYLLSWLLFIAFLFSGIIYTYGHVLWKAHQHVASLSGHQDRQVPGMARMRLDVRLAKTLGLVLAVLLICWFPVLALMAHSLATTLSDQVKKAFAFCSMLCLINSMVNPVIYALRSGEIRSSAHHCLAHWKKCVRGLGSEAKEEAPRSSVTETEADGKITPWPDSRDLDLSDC

With CCOc1ccccc1OCCNCCCCN1C(=O)C2CCCN2C1=O.Cl (stereo not given) the inhibition (Homo sapiens [1]) was “inactive”, the inhibition [2] was “inactive” and the inhibition [3] was “inactive”. The inhibition (Homo sapiens [4]) was “inactive”, the inhibition [5] was “inactive” and the inhibition [6] was “inactive”. For the same compound, the Activity (Mus musculus [7]) was “Active”, the Activity (Mus musculus [8]) was “Active” and the Activity (Mus musculus [9]) was “Active”. For the same compound, the Activity (Mus musculus [10]) was “Active”, the Activity (Albumin) was 25% and the activity at 0.5 h, 10 µM (CYP2D6) was 18%. The half-life at up to 5 µM [11] was 29.5 min, the half-life at up to 5 µM [12] was 179 min and the CLint scaled at up to 5 µM [13] was 3.5 mL/min/kg. It also gave a minimal effective dose (Mus musculus [14]) of 0.875 mg/kg, an EC50 [15] of 19 nM and a Ki [16] of over 1000 nM. The Ki [17] was over 1000 nM and the Ki [18] was over 1000 nM.

Reference: ChEMBL document CHEMBL2429786, “New serotonin 5-HT1A receptor agonists endowed with antinociceptive activity in vivo” (J Med Chem, 2013)
